Test results published in ChEMBL document CHEMBL1649382, “Synthesis and in vitro anticancer evaluation of some novel hexahydroquinoline derivatives having a benzenesulfonamide moiety” (Eur J Med Chem, 2011).
In brackets after ≈: the same amount, converted by molar mass.

Assays:
[1] = Cytotoxicity against mouse EAC assessed as non-viable cells at 100 ug/ml after 2 hrs by trypan blue exclusion test; assay type: functional, Ehrlich
How it was run: (§1)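 Mouse EAC cells came from ascitic fluid by needle aspiration, at 2.5×10^6 per mL in RPMI-1640. Each tube held 0.8 mL medium (glutamine, fetal calf serum, streptomycin, penicillin), 0.1 mL compound dissolved in DMSO (stock 10–100 µg per mL) and 0.1 mL of cells, at 37 °C for 2 h. Trypan blue staining gave the percentage of non-viable cells, as the mean of three experiments ± SD.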

[2] = Cytotoxicity against mouse EAC assessed as non-viable cells at 50 ug/ml after 2 hrs by trypan blue exclusion test; assay type: functional, Ehrlich; how it was run: as §1
[3] = Cytotoxicity against mouse EAC assessed as non-viable cells at 25 ug/ml after 2 hrs by trypan blue exclusion test; assay type: functional, Ehrlich; how it was run: as §1
[4] = Cytotoxicity against mouse EAC assessed as non-viable cells at 10 ug/ml after 2 hrs by trypan blue exclusion test; assay type: functional, Ehrlich; how it was run: as §1
[5] = Cytotoxicity against mouse EAC assessed as non-viable cells after 2 hrs by trypan blue exclusion test; assay type: functional, cell-based; conditions: Ehrlich
How it was run: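 EAC cells were aspirated from the ascitic fluid of preinoculated mice and suspended in RPMI-1640 at 2.5×10^6 per mL. Each tube held 0.8 mL supplemented medium, 0.1 mL of a DMSO solution (100, 50, 25 or 10 µg per mL DMSO) and 0.1 mL of cells, incubated 2 h at 37 °C. Non-viable cells were counted by trypan blue. The survival-versus-concentration curve gave IC50, the concentration causing 50% mortality.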

Row | Structure (SMILES) | Activity [1] [%] | Activity [2] [%] | Activity [3] [%] | Activity [4] [%] | IC50 [5] [µg/mL]
1 | CC(Cl)CC(=O)NC1=C(C#N)C(c2ccc(Cl)cc2Cl)C2=C(CCCC2=O)N1c1ccc(S(N)(=O)=O)cc1 (stereo not given) | 60 | 55 | 50 | 20 | 25 (≈ 42.1 µM)
2 | N#CC1=C(NC(=O)C2CC2)N(c2ccc(S(N)(=O)=O)cc2)C2=C(C(=O)CCC2)C1c1ccc(Cl)cc1Cl (stereo not given) | 60 | 40 | 40 | 20 | 75 (≈ 135 µM)
3 | N#CC1=C(NC(=O)c2ccccc2)N(c2ccc(S(N)(=O)=O)cc2)C2=C(C(=O)CCC2)C1c1ccc(Cl)cc1Cl (stereo not given) | 75 | 70 | 60 | 50 | 10 (≈ 16.8 µM)
4 | Cc1ccc(C(=O)NC2=C(C#N)C(c3ccc(Cl)cc3Cl)C3=C(CCCC3=O)N2c2ccc(S(N)(=O)=O)cc2)cc1 (stereo not given) | 40 | 40 | 30 | 20 | > 100
5 | N#CC1=C(NC(=O)/C=C/c2ccccc2)N(c2ccc(S(N)(=O)=O)cc2)C2=C(C(=O)CCC2)C1c1ccc(Cl)cc1Cl (stereo not given) | 45 | 40 | 30 | 30 | > 100
6 | N#CC1=C(NC(=O)c2ccc([N+](=O)[O-])cc2)N(c2ccc(S(N)(=O)=O)cc2)C2=C(C(=O)CCC2)C1c1ccc(Cl)cc1Cl (stereo not given) | 70 | 50 | 40 | 40 | 50 (≈ 78.3 µM)
7 | COc1cc(C(=O)NC2=C(C#N)C(c3ccc(Cl)cc3Cl)C3=C(CCCC3=O)N2c2ccc(S(N)(=O)=O)cc2)cc(OC)c1OC (stereo not given) | 95 | 95 | 20 | 0 | 60 (≈ 87.8 µM)
8 | CC(Cl)Cc1nc2c(c(=O)[nH]1)C(c1ccc(Cl)cc1Cl)C1=C(CCCC1=O)N2c1ccc(S(N)(=O)=O)cc1 (stereo not given) | 60 | 40 | 40 | 30 | > 100
9 | NS(=O)(=O)c1ccc(N2C3=C(C(=O)CCC3)C(c3ccc(Cl)cc3Cl)c3c2nc(C2CC2)[nH]c3=O)cc1 (stereo not given) | 60 | 52 | 44 | 27 | 56 (≈ 100 µM)
10 | NS(=O)(=O)c1ccc(N2C3=C(C(=O)CCC3)C(c3ccc(Cl)cc3Cl)c3c2nc(-c2ccccc2)[nH]c3=O)cc1 (stereo not given) | 60 | 10 | 0 | 0 | > 100
11 | Cc1ccc(-c2nc3c(c(=O)[nH]2)C(c2ccc(Cl)cc2Cl)C2=C(CCCC2=O)N3c2ccc(S(N)(=O)=O)cc2)cc1 (stereo not given) | 60 | 55 | 55 | 30 | 28 (≈ 46.1 µM)
12 | NS(=O)(=O)c1ccc(N2C3=C(C(=O)CCC3)C(c3ccc(Cl)cc3Cl)c3c2nc(-c2ccc(Br)cc2)[nH]c3=O)cc1 (stereo not given) | 100 | 60 | 50 | 20 | 25 (≈ 37.2 µM)
13 | NS(=O)(=O)c1ccc(N2C3=C(C(=O)CCC3)C(c3ccc(Cl)cc3Cl)c3c2nc(CCl)[nH]c3=O)cc1 (stereo not given) | 40 | 35 | 30 | 30 | > 100
14 | NC(=O)C1=C(N)N(c2ccc(S(N)(=O)=O)cc2)C2=C(C(=O)CCC2)C1c1ccc(Cl)cc1Cl (stereo not given) | 45 | 40 | 30 | 30 | > 100
15 | NC1=C(C(=O)O)C(c2ccc(Cl)cc2Cl)C2=C(CCCC2=O)N1c1ccc(S(N)(=O)=O)cc1 (stereo not given) | 60 | 10 | 0 | 0 | > 100
16 | CN(C)c1ccc(/C=N/C2=C(C#N)C(c3ccc(Cl)cc3Cl)C3=C(CCCC3=O)N2c2ccc(S(N)(=O)=O)cc2)cc1 (stereo not given) | 40 | 30 | 30 | 10 | > 100
17 | CN(C)c1ccc(/C=C/C=N/C2=C(C#N)C(c3ccc(Cl)cc3Cl)C3=C(CCCC3=O)N2c2ccc(S(N)(=O)=O)cc2)cc1 (stereo not given) | 20 | 20 | 20 | 10 | > 100
18 | N#CC1=C(/N=C/c2ccc([N+](=O)[O-])cc2[N+](=O)[O-])N(c2ccc(S(N)(=O)=O)cc2)C2=C(C(=O)CCC2)C1c1ccc(Cl)cc1Cl (stereo not given) | 20 | 20 | 20 | 10 | > 100
19 | CC(=O)CC(=O)NC1=C(C#N)C(c2ccc(Cl)cc2Cl)C2=C(CCCC2=O)N1c1ccc(S(N)(=O)=O)cc1 (stereo not given) | 80 | 60 | 44 | 40 | 64 (≈ 112 µM)
20 | Cc1nc2c(c(=S)[nH]1)C(c1ccc(Cl)cc1Cl)C1=C(CCCC1=O)N2c1ccc(S(N)(=O)=O)cc1 (stereo not given) | 60 | 40 | 40 | 30 | > 100
21 | CCO/C=N/C1=C(C#N)C(c2ccc(Cl)cc2Cl)C2=C(CCCC2=O)N1c1ccc(S(N)(=O)=O)cc1 (stereo not given) | 40 | 35 | 30 | 30 | > 100
22 | N#CC1=C(N)N(c2ccc(S(N)(=O)=O)cc2)C2=C(C(=O)CCC2)C1c1ccc(Cl)cc1Cl (stereo not given) | 95 | 65 | 50 | 40 | 25 (≈ 51.1 µM)
23 | COc1cccc2c1C(=O)c1c(O)c3c(c(O)c1C2=O)C[C@@](O)(C(=O)CO)C[C@@H]3O[C@H]1C[C@H](N)[C@H](O)[C@H](C)O1 [DOXORUBICIN] | 100 | 68 | 32 | 19 | 38 (≈ 69.9 µM)
